Reference: publication PMC4377293 (The Biochemical journal, 2015)
Values joined by “and” are separate entries in the source; they are usually repeats but may differ in a detail not shown here. Identical values can stand only once.

Tests used:
human PRODH2 157–515 [1] = biological target: T1, human PRODH2 157–515 (Homo sapiens, UniProt Q9UF12); assay: Steady-state kinetic analysis with the o-AB assay; assay type: biochemical; conditions: for reaction as substrate: tested at 500 mM
T1 sequence (Q9UF12 81-439 limits assumed): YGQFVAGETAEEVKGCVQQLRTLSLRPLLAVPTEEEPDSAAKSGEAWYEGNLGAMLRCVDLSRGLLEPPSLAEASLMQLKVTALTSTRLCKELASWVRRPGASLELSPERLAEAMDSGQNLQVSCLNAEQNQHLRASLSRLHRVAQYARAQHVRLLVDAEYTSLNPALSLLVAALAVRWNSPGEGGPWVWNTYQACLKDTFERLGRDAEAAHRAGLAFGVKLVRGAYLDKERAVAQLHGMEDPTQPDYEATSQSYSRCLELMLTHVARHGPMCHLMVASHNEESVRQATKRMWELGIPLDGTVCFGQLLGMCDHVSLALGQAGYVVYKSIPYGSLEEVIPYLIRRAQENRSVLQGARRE

[2] = biological target: T2, human PRODH2 157–515 (HYPDH) (Homo sapiens, UniProt Q9UF12); assay: Inhibition studies, standard o-AB assay; assay type: biochemical; conditions: 600 mM Hyp; for inhibition of HYPDH activity: up to 5 mM; for IC50: 5 min preincubation, compound up to 5 mM
T2 sequence (Q9UF12 81-439 limits assumed): T1 sequence (Q9UF12 81-439 limits assumed)
Summary of the method: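 Purified PRODH2 157–515 at 200 nM in 50 mM HEPES pH 7.5 with 4 mM o-AB and 200 μM CoQ1 as electron acceptor, 25°C. Test compound (up to 5 mM) was preincubated with enzyme for 5 min, then 600 mM Hyp was added. Product–o-AB adduct was followed at 443 nm. Percent activity versus concentration was fit assuming single-site binding to give IC50. Stocks were aqueous, except one in DMSO (3% final).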

human PRODH2 157–515 [3] = biological target: T1, human PRODH2 157–515; assay: Steady-state kinetics with ubiquinone analogues as electron acceptors; assay type: biochemical; conditions: for ability to support Hyp turnover as electron acceptor: Triton X-100 included with CoQ4
human PRODH2 157–515 [4] = biological target: T1, human PRODH2 157–515; assay: Sulfite reactivity; assay type: binding
Summary of the method: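 The flavin spectrum was recorded until absorbance stabilised, and ΔA455 was fit hyperbolically for Kd. For adduct reversibility, a proline-analogue inhibitor (1–5 mM final) was added and incubated for 30 min before the spectrum was re-acquired.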

human PRODH1 = conditions: read-out: Kd for sulfite binding; ref [34], [45]; cited from earlier work
[5] = biological target: Helicobacter hepaticus PutA; conditions: read-out: Kd for sulfite binding; ref [34], [45]; cited from earlier work
E. coli PutA = conditions: ref [43], [45]; cited from earlier work
[6] = tested on: PRODH homologue of Saccharomyces cerevisiae; conditions: ref [43], [45]; cited from earlier work
human PRODH2 157–515 [7] = biological target: T1, human PRODH2 157–515; assay: Anaerobic titration with Hyp; assay type: binding; conditions: Kd from anaerobic titration versus Km from o-AB assay

Structure (SMILES): O=C(O)[C@H]1C[C@@H](O)CN1 (relative stereo) [cis-4-OH-D-proline]
- reaction as substrate (human PRODH2 157–515 [1]; 200 μM CoQ1): does not react
- inhibition of HYPDH activity [2]: did not cause inhibition

Structure (SMILES): COC1=C(OC)C(=O)C(CC=C(C)C)=C(C)C1=O [CoQ1, Coenzyme Q1]
- kcat (human PRODH2 157–515 [3]; 0–400 μM ubiquinone analogue, 600 mM Hyp, 50 mM HEPES pH 7.5): 0.19 ± 0.01 s⁻¹
- Km (human PRODH2 157–515 [3]; 0–400 μM ubiquinone analogue, 600 mM Hyp, 50 mM HEPES pH 7.5, 4 mM o-AB, 200 nM PRODH2 157–515): 124 ± 19 µM
- ability to support Hyp turnover as electron acceptor (human PRODH2 157–515 [3]; 600 mM Hyp): support Hyp turnover

Structure (SMILES): O=C(O)c1cc(O)[nH]n1 [5-OH-1H-pyrazole-3-COOH]
- IC50 [2]: 2900 ± 100 µM

Structure (SMILES): O=C(O)C1CCCO1 (stereo not shown) [THFA, tetrahydrofuroic acid]
- reversal of the sulfite adduct (flavin spectrum) (human PRODH2 157–515 [4]; 1–5 mM THFA added, 30 min incubation): returned the flavin spectrum to the oxidized state
- IC50 [2]: 1500 ± 100 µM

Structure (SMILES): CC1=CC(=O)c2ccccc2C1=O [Menadione]
- Ki (human PRODH2 157–515 [3]): 306 ± 34 µM
- ability to support Hyp turnover as electron acceptor (human PRODH2 157–515 [3]; 600 mM Hyp): support Hyp turnover

Structure (SMILES): CC1=C(C)C(=O)C(C)=C(C)C1=O [Duroquinone]
- ability to support Hyp turnover as electron acceptor (human PRODH2 157–515 [3]; 600 mM Hyp): support Hyp turnover

Structure (SMILES): COC1=C(OC)C(=O)C(C/C=C(\C)CC/C=C(\C)CC/C=C(\C)CCC=C(C)C)=C(C)C1=O [CoQ4]
- ability to support Hyp turnover as electron acceptor (human PRODH2 157–515 [3]; 600 mM Hyp): inability to use

Structure (SMILES): O=C(O)[C@@H]1CC[C@@H](O)C1 [(1R, 3R) 3-OH-cyclopentane carboxylic acid]
- IC50 [2]: 2100 ± 100 µM

Structure (SMILES): O=C(O)[C@H]1CC[C@@H](O)C1 [(1S, 3R) 3-OH-cyclopentane carboxylic acid]
- inhibition of HYPDH activity [2]: did not cause inhibition
- inhibition of HYPDH activity ([2]; listed as (1S, 3R) 3-OH-cyclopentane-COOH): did not inhibit

Structure (SMILES): O=C(O)[C@@H]1CCCN1 [Pro, L-proline]
- saturation of PRODH2 by substrate (human PRODH2 157–515 [1]; up to 750 mM Pro, 200 μM CoQ1): unable to saturate

Structure (SMILES): COC1=C(OC)C(=O)C(C/C=C(\C)CCC=C(C)C)=C(C)C1=O [CoQ2]
- ability to support Hyp turnover as electron acceptor (human PRODH2 157–515 [3]; 600 mM Hyp): inability to use

Structure (SMILES): O=S([O-])[O-].[Na+].[Na+] [sulfite, sodium sulfite]
- time for the spectrum to reach equilibrium (adduct formation) (human PRODH2 157–515 [4]; aerobic, 25 °C): ~ 6 h
- Kd (human PRODH2 157–515 [4]; read-out: Kd for sulfite binding, 50 μM PRODH2 157–515, 50 mM potassium phosphate pH 7.6, 25 °C, 6 h equilibration): 64 ± 7.7 µM
- Kd (human PRODH1): 10400 µM
- Kd [5]: 400 µM
- sulfite binding (E. coli PutA): do not bind
- sulfite binding [6]: do not bind

Structure (SMILES): O=C(O)C1CC(O)CN1 [trans-4-OH-D-proline]
- reaction as substrate (human PRODH2 157–515 [1]; 200 μM CoQ1): does not react
- inhibition of HYPDH activity [2]: did not cause inhibition

Structure (SMILES): O=C(O)[C@@H]1C[C@@H](O)CN1 [Hyp, trans-4-hydroxy-L-proline]
- fold difference in kcat/Km (specificity constant), Hyp over Pro (human PRODH2 157–515 [1]; 200 μM CoQ1): 12 fold and ~ 12 fold
- fold lower kcat with O2 than with CoQ1 as electron acceptor (human PRODH2 157–515 [1]; air saturated buffer versus 200 μM CoQ1): ~ 100 fold
- fold lower Kd than Km (human PRODH2 157–515 [7]): ~ 1600 fold and 1600 fold
